Experiments:
[1] = Stability of MX in human whole blood kept in ice bath before centrifugation; assay type: in vitro ADME
Summary of the method: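 From one patient, five 2-ml lithium-heparin blood tubes were drawn 70 min after infusion and kept in an ice bath. They were centrifuged 0, 30, 60, 90 and 120 min after drawing (1500 × g, 4 °C, 5 min). Plasma was analysed later by the derivatisation LC-MS/MS method, and the mean, SD and %CV were calculated.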

[2] = Stability of MX stock solution; assay type: physicochemical; conditions: for Recovery ± SD (n = 6): Stock solution 2.00 mg/ml
Summary of the method: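 The 2.00 mg/ml stock was stored at 4 °C or at 23 °C, then serially diluted to 45.0 ng/ml in 1% formic acid. It was derivatised with IS and analysed by MRM LC-MS/MS. Six parallel measurements gave the mean analyte/IS peak-area ratio, expressed as percent recovery against freshly prepared stock.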

[3] = Stability of MX in human plasma QCs; assay type: in vitro ADME; conditions: for recoveries of QC samples: three concentrations (3.50, 45.0 and 450 ng/ml)
Summary of the method: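 Plasma QCs were prepared in pooled human plasma with 10% 0.100 N HCl and held on the bench (23 °C), in the autosampler (15 °C), through freeze-thaw cycles (−70 to 23 °C) or at −70 °C. Samples were derivatised with 4-(N,N-diethylamino)benzaldehyde (70 °C, 1 h), extracted into MTBE and run by MRM LC-MS/MS. The mean MX/MX-d3 peak-area ratio (n = 6) relative to freshly prepared QCs is given as percent recovery.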

[4] = Phase I clinical trial pharmacokinetic study of MX; assay type: in vivo, human; conditions: for Measured [MX] First analysis / Measured [MX] Re-analysis after 9 months: patient plasma; for Measured [MX] Re-analysis after 9 months: after 9-month storage at −70 °C
Summary of the method: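 Heparinised blood was iced, spun (1500 × g, 4 °C, 5 min), and plasma stored at −70 °C. Plasma was derivatised and assayed by LC-MS/MS against a calibration curve. Infusion data were fitted one-compartment; 1-h data were analysed by NCA.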

[5] = clinical trials, TMZ dosing regimen 150 mg/m^2/day; cited from earlier work
[6] = patients, 1-h iv infusion, 20 patients (46 cycles), with oral TMZ

With CON [MX, Methoxyamine] the “changes in MX concentration in human whole blood” value ([1]; over a period of 2 hours, samples kept in an ice bath) was “no significant changes”, the “measured MX concentration, mean value” ([1]; patient blood, ice bath, centrifuged 0-120 min after drawing, SD 0.1 ng/ml) was 10.5 ng/mL and the “Recovery ± SD (n = 6)” value ([2]; Bench-top 23 °C, 18 hours) was 98.4 ± 6%. The “Recovery ± SD (n = 6)” value ([2]; Refrigerator 4 °C, 5 months) was 96.4 ± 7%, the “recoveries of stock solutions” value ([2]; refrigerator (4 °C) and bench top (23 °C)) was 96.4–98.4% and the “Recovery ± SD (n = 6)” value ([3]; High QC 450 ng/ml plasma, Autosampler 15 °C, 3 days) was 96.9 ±3%. For the same compound, the “Recovery ± SD (n = 6)” value ([3]; High QC 450 ng/ml plasma, Bench-top 23 °C, 18 hours) was 95.7 ± 2%, the “Recovery ± SD (n = 6)” value ([3]; High QC 450 ng/ml plasma, Deep freezer (Long-term) −70 °C, 5 months) was 103 ± 2% and the “Recovery ± SD (n = 6)” value ([3]; High QC 450 ng/ml plasma, Freeze & thaw −70 to 23 °C, 3 cycles) was 96.2 ± 2%. The “Recovery ± SD (n = 6)” value ([3]; Low QC 3.50 ng/ml plasma, Autosampler 15 °C, 3 days) was 90.7 ±6%, the “Recovery ± SD (n = 6)” value ([3]; Low QC 3.50 ng/ml plasma, Bench-top 23 °C, 18 hours) was 89.4 ± 4% and the “Recovery ± SD (n = 6)” value ([3]; Low QC 3.50 ng/ml plasma, Deep freezer (Long-term) −70 °C, 5 months) was 95.7 ±3%. The “Recovery ± SD (n = 6)” value ([3]; Low QC 3.50 ng/ml plasma, Freeze & thaw −70 to 23 °C, 3 cycles) was 96.6 ± 2%, the “Recovery ± SD (n = 6)” value ([3]; Mid QC 45.0 ng/ml plasma, Autosampler 15 °C, 3 days) was 94.5 ± 5% and the “Recovery ± SD (n = 6)” value ([3]; Mid QC 45.0 ng/ml plasma, Bench-top 23 °C, 18 hours) was 94.5 ± 4%. The “Recovery ± SD (n = 6)” value ([3]; Mid QC 45.0 ng/ml plasma, Deep freezer (Long-term) −70 °C, 5 months) was 101 ± 2%, the “Recovery ± SD (n = 6)” value ([3]; Mid QC 45.0 ng/ml plasma, Freeze & thaw −70 to 23 °C, 3 cycles) was 94.4 ± 2% and the “recoveries of QC samples” value ([3]; autosampler (15 °C)) was 90.7–96.9%. For the same compound, the “recoveries of QC samples” value ([3]; bench top) was 89.4–95.7%, the “recoveries of QC samples” value ([3]; long-term storage (5 months)) was 95.7–103% and the “recoveries of QC samples” value ([3]; three freeze-and-thaw cycles (−70 to 23 °C)) was 94.4–96.6%. The “Measured [MX] First analysis” value ([4]; sampling 0.250 h) was 5.36 ng/mL, the “Measured [MX] Re-analysis after 9 months” value ([4]; sampling 0.250 h) was 5.69 ng/mL and the “Measured [MX] First analysis” value ([4]; sampling 0.500 h) was 8.95 ng/mL. For the same compound, the “Measured [MX] Re-analysis after 9 months” value ([4]; sampling 0.500 h) was 10.2 ng/mL, the “Measured [MX] First analysis” value ([4]; sampling 0.750 h) was 16.2 ng/mL and the “Measured [MX] Re-analysis after 9 months” value ([4]; sampling 0.750 h) was 18.2 ng/mL. The “Measured [MX] First analysis” value ([4]; sampling 0.983 h) was 20.5 ng/mL, the “Measured [MX] Re-analysis after 9 months” value ([4]; sampling 0.983 h) was 22.1 ng/mL and the “Measured [MX] First analysis” value ([4]; sampling 1.17 h) was 25 ng/mL. For the same compound, the “Measured [MX] Re-analysis after 9 months” value ([4]; sampling 1.17 h) was 27.1 ng/mL, the “Measured [MX] First analysis” value ([4]; sampling 2.00 h) was 24.2 ng/mL and the “Measured [MX] Re-analysis after 9 months” value ([4]; sampling 2.00 h) was 24.3 ng/mL. For the same compound, the “Measured [MX] First analysis” value ([4]; sampling 4.00 h) was 18.3 ng/mL, the “Measured [MX] Re-analysis after 9 months” value ([4]; sampling 4.00 h) was 20 ng/mL and the “Measured [MX] First analysis” value ([4]; sampling 6.00 h) was 19 ng/mL. The “Measured [MX] Re-analysis after 9 months” value ([4]; sampling 6.00 h) was 19.5 ng/mL, the “Measured [MX] First analysis” value ([4]; sampling 8.00 h) was 18.9 ng/mL and the “Measured [MX] Re-analysis after 9 months” value ([4]; sampling 8.00 h) was 17.5 ng/mL. For the same compound, the “Measured [MX] First analysis” value ([4]; sampling 12.0 h) was 15.6 ng/mL, the “Measured [MX] Re-analysis after 9 months” value ([4]; sampling 12.0 h) was 16.2 ng/mL and the “Measured [MX] First analysis” value ([4]; sampling 24.0 h) was 13.3 ng/mL. The “Measured [MX] Re-analysis after 9 months” value ([4]; sampling 24.0 h) was 13.2 ng/mL, the “Measured [MX] First analysis” value ([4]; sampling 48.0 h) was 9.46 ng/mL and the “Measured [MX] Re-analysis after 9 months” value ([4]; sampling 48.0 h) was 10 ng/mL. The “Measured [MX] First analysis” value ([4]; sampling 72.0 h) was 6.56 ng/mL, the “Measured [MX] Re-analysis after 9 months” value ([4]; sampling 72.0 h) was 6.46 ng/mL and the “Measured [MX] First analysis” value ([4]; sampling 96.0 h) was 4.46 ng/mL. The “Measured [MX] Re-analysis after 9 months” value ([4]; sampling 96.0 h) was 4.76 ng/mL, the “Measured [MX] First analysis” value ([4]; sampling 120 h) was 3.55 ng/mL and the “Measured [MX] Re-analysis after 9 months” value ([4]; sampling 120 h) was 3.69 ng/mL. For the same compound, the “Measured [MX] First analysis” value ([4]; sampling 168 h) was 2.11 ng/mL, the “Measured [MX] Re-analysis after 9 months” value ([4]; sampling 168 h) was 2.29 ng/mL and the “Measured [MX] First analysis” value ([4]; sampling 192 h) was 1.55 ng/mL. The “Measured [MX] Re-analysis after 9 months” value ([4]; sampling 192 h) was 1.76 ng/mL, the “Measured [MX] First analysis” value ([4]; sampling 216 h) was 1.22 ng/mL and the “Measured [MX] Re-analysis after 9 months” value ([4]; sampling 216 h) was 1.39 ng/mL. For the same compound, the “mean Cmax” value [4, 6] was 14.98 ng/mL and the “mean t1/2” value [4, 6] was 54.21 h.

For Cn1nnc2c(C(N)=O)ncn2c1=O [TMZ, Temozolomide], the “maximum concentrations (Cmax) in human plasma” value [5] is listed as “below 10 μg/ml”.
